Assay results taken from ChEMBL document CHEMBL3739255, “Novel Series of Dihydropyridinone P2X7 Receptor Antagonists” (J Med Chem, 2015).

Key:
[1] = biological target: Nociceptin receptor (Homo sapiens) (UniProt P41146); assay: Inhibition of human ORL1 receptor at 10 uM by radioligand binding assay
Summary of the method: (§1)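 Commercial receptor scan across a 78-target panel, with percent inhibition measured at a test concentration of 10 uM.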

Rattus norvegicus [2] = organism: Rattus norvegicus; assay: Inhibition of rat central type benzodiazepine receptor at 10 uM by radioligand binding assay
Summary of the method: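 Single-concentration screen at 10 uM in a commercial 78-receptor panel run by CEREP; results are given as % inhibition.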

[3] = biological target: Sodium-dependent serotonin transporter (Homo sapiens) (UniProt P31645); assay: Inhibition of human 5-HT transporter at 10 uM; summary of the method: as §1
[4] = biological target: Galanin receptor type 1 (Homo sapiens) (UniProt P47211); assay: Inhibition of human galanin receptor 1 at 10 uM by radioligand binding assay
Summary of the method: (§2)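 Outsourced broad receptor-screening panel of 78 targets, each tested at a single 10 uM concentration; read-out is percent inhibition. Detailed conditions are given only in the Supporting Information.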

Rattus norvegicus [5] = organism: Rattus norvegicus; assay: Inhibition of rat GABA receptor at 10 uM by radioligand binding assay; summary of the method: as §2
[6] = biological target: 5-hydroxytryptamine receptor 1B (Homo sapiens) (UniProt P28222); assay: Inhibition of human 5-HT1B receptor at 10 uM by radioligand binding assay; summary of the method: as §1
[7] = biological target: 5-hydroxytryptamine receptor 3A (Homo sapiens) (UniProt P46098); assay: Inhibition of human 5-HT3 receptor at 10 uM; summary of the method: as §1
Sequence of 5-hydroxytryptamine receptor 3A (Homo sapiens) (P46098 whole entry): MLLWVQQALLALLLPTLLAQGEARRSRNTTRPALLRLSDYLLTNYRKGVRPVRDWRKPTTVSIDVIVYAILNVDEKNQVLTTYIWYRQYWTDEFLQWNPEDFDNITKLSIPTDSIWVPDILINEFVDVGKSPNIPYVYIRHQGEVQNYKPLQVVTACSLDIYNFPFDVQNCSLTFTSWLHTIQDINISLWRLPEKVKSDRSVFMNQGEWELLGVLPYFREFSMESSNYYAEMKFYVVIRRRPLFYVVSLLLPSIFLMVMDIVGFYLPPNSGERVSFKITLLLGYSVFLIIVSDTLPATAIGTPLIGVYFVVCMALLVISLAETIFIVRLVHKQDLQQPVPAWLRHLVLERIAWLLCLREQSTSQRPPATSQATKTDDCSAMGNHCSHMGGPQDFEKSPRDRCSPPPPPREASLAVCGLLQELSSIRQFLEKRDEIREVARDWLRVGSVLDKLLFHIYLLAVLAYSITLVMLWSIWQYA

Sequence of Nociceptin receptor (Homo sapiens) (P41146 whole entry): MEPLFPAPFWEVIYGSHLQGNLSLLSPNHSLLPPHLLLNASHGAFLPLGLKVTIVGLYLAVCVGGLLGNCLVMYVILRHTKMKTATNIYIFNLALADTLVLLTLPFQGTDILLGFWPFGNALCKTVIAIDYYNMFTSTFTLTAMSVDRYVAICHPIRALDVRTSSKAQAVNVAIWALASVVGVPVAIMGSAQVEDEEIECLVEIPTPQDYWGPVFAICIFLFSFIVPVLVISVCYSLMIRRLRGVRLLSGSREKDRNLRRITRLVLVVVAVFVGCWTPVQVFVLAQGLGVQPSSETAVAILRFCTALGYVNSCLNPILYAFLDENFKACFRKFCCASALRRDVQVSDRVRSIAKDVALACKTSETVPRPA
Sequence of Galanin receptor type 1 (Homo sapiens) (P47211 whole entry): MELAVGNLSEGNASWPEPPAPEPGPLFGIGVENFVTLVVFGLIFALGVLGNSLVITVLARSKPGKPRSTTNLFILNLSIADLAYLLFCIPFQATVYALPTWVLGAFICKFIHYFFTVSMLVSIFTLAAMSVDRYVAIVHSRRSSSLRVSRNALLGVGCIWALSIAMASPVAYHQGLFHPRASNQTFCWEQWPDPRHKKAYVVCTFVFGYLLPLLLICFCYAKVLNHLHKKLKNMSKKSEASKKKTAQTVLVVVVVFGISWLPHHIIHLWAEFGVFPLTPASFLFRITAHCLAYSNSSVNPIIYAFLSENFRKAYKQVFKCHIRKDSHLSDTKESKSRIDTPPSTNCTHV
Sequence of 5-hydroxytryptamine receptor 1B (Homo sapiens) (P28222 whole entry): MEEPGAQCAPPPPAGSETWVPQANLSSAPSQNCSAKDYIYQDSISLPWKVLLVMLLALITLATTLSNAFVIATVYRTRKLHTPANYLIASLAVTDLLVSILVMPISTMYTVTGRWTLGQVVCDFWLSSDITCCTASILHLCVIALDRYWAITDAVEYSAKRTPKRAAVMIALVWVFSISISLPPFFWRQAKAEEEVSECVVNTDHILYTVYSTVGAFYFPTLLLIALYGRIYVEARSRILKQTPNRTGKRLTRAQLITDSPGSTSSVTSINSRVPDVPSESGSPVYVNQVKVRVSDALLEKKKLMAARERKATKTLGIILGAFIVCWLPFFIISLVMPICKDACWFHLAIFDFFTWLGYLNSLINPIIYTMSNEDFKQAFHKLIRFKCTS
Sequence of Sodium-dependent serotonin transporter (Homo sapiens) (P31645 whole entry, looked up): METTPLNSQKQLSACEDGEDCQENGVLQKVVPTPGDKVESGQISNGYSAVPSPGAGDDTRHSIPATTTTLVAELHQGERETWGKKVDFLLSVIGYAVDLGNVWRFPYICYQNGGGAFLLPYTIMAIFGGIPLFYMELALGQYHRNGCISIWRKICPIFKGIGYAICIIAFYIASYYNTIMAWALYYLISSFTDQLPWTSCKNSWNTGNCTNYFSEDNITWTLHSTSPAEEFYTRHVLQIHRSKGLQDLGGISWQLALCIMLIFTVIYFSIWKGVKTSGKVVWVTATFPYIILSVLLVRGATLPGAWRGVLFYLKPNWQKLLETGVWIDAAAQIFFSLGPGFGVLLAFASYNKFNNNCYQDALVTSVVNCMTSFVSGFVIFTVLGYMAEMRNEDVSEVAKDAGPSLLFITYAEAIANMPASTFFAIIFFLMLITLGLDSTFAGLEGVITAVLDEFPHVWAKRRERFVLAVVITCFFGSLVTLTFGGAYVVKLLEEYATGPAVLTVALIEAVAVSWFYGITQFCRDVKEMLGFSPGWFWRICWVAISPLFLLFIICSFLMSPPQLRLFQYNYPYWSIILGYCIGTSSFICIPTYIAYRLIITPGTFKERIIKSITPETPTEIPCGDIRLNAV

inhibition [1]: < 30% | inhibition (Rattus norvegicus [2]): < 30% | inhibition [3]: < 30% | inhibition [4]: < 30% | inhibition (Rattus norvegicus [5]): < 30% | inhibition [6]: < 30% | inhibition [7]: < 30%
SMILES: Cc1cc(Cl)c(OCCO)cc1NC(=O)C1=CNC(=O)C[C@H]1c1ccc(F)cc1
